{"data": "Published values collected from several papers", "cell line": "MCF7", "effect on": "cell growth or viability", "note": "Each line is one published result; the experiments were not run side by side."}
{"SMILES": "O=[N+]([O-])c1cc(I)c(O)c(C=NNc2ccccc2)c1", "method": "MTT", "time": "24 h", "IC50": "7.76 µM"}
{"SMILES": "O=C(O)c1cn(Cc2ccc(C(F)(F)F)cc2)c2ccc(Oc3ccccc3)cc2c1=O", "method": "MTT", "time": "24 h", "IC50": "38.5 µM"}
{"SMILES": "CC(=O)c1nc2ccccc2n1Cc1cn([C@@H]2O[C@H](CO)[C@H](O)[C@H](O)[C@H]2O)nn1", "method": "LDH", "time": "48 h", "IC50": "2.89 µM"}
{"SMILES": "C/C(=N\\N=C(/C)c1c(O)c2ccccc2oc1=O)c1c(O)c2ccccc2oc1=O", "method": "MTT", "time": "48 h", "IC50": "33.6 µM"}
{"SMILES": "CN1CCc2c(c3ccccc3n2Cc2ccc(C(=O)NO)cc2)C1", "method": "CCK-8", "time": "48 h", "IC50": "27.4 µM"}
{"SMILES": "COc1cccc2c1C(=O)c1c(O)c3c(c(O)c1C2=O)C[C@@](O)(C(=O)CO)C[C@@H]3O[C@H]1C[C@H](N)[C@H](O)[C@H](C)O1", "method": "MTT", "IC50": "5.8 µg/mL"}
{"SMILES": "Cc1cccc(N=C2C(=O)N(Cc3cccc(Cl)c3)c3ccccc32)c1", "method": "MTT", "time": "48 h", "IC50": "2.12 µM"}
{"SMILES": "CN(C)C(=O)Nc1nc2c(Cl)cc(Cl)cc2c(=O)n1-c1ccccc1", "method": "MTT", "time": "48 h", "IC50": "> 200 µM"}
{"SMILES": "C[C@H]1[C@H](C)CC[C@]2(C)CC[C@]3(C)C(=CC(=O)[C@@H]4[C@@]5(C)CC[C@@H](O)[C@](C)(C(=O)NCc6cn(-c7ccc(F)cc7)nn6)[C@@H]5CC[C@]43C)[C@H]12", "method": "MTT", "time": "24 h", "IC50": "76.4 µM"}
{"SMILES": "c1ccc(Cn2nc(-c3nc(-c4ccccc4)n[nH]3)c3ccccc32)cc1", "time": "48 h", "IC50": "97.4 µM"}
{"SMILES": "COc1cccc2c1C(=O)c1c(O)c3c(c(O)c1C2=O)C[C@@](O)(C(=O)CO)C[C@@H]3O[C@H]1C[C@H](N)[C@H](O)[C@H](C)O1", "method": "MTT", "time": "48 h", "IC50": "3.1 µM"}
{"SMILES": "FC(F)(F)c1ccc(-c2noc(-c3nn(Cc4ccc(Cl)cc4Cl)c4ccccc34)n2)cc1", "time": "48 h", "IC50": "166 µM"}
{"SMILES": "O=[N+]([O-])c1ccc(O)c(C=NNc2ccc(C(F)(F)F)cc2)c1", "method": "MTT", "time": "24 h", "IC50": "13 µM"}
{"SMILES": "C/C(=N\\C(=S)/N=C(\\C)c1c(O)c2ccccc2oc1=O)c1c(O)c2ccccc2oc1=O", "method": "MTT", "time": "48 h", "IC50": "7.59 µM"}
{"SMILES": "C[C@H]1[C@H](C)CC[C@]2(C)CC[C@]3(C)C(=CC(=O)[C@@H]4[C@@]5(C)CC[C@@H](O)[C@](C)(C(=O)NCc6cn(-c7ccccc7C(F)(F)F)nn6)[C@@H]5CC[C@]43C)[C@H]12", "method": "MTT", "time": "24 h", "IC50": "83.4 µM"}
{"SMILES": "O=C1C(=Nc2ccc(Cl)cc2Br)c2ccccc2N1Cc1ccc([N+](=O)[O-])cc1", "method": "MTT", "time": "48 h", "IC50": "2.33 µM"}
{"SMILES": "CNc1cccc(Nc2nc(-c3ccncc3)nc3c2CNCC3)c1", "method": "MTT", "IC50": "> 100 µM"}
{"SMILES": "FC(F)(F)c1ccc(-c2nnc(-c3nn(Cc4ccc(Cl)cc4Cl)c4ccccc34)o2)cc1", "time": "48 h", "IC50": "71.1 µM"}
{"SMILES": "CCC(C(=O)N1C(=O)C(=Nc2ccc(Cl)cc2Br)c2ccccc21)c1ccccc1 (centres unmarked)", "method": "MTT", "time": "48 h", "IC50": "34.2 µM"}
{"SMILES": "O=C(O)c1c[nH]c2ccc(Oc3ccccc3)cc2c1=O", "method": "MTT", "IC50": "≥ 200 µM"}
{"SMILES": "Cc1ccc(C(C)C)c(OC2=C(Cl)C(=O)c3ccccc3C2=O)c1", "method": "MTT", "time": "24 h", "IC50": "4.59 µg/mL"}
{"SMILES": "CC(C)c1cccc(C(C)C)c1N=C1C(=O)Nc2ccccc21", "method": "MTT", "time": "48 h", "IC50": "0.69 µM"}
{"SMILES": "COc1ccc(N(Cc2csc(-c3ccc(Br)cc3)n2)C(=O)CCCCCC(=O)NO)cc1", "method": "MTT", "time": "72 h", "IC50": "9.21 µM"}
{"SMILES": "NS(=O)(=O)c1ccc(-n2nc(C(=O)NN=Cc3cccnc3)cc2-c2ccccc2)cc1", "method": "fluorescence", "time": "48 h", "IC50": "34.1 µM"}
{"SMILES": "Fc1ccc2c(-c3nnc(Cc4ccccc4)s3)nn(Cc3ccccc3)c2c1", "time": "48 h", "IC50": "161 µM"}
{"SMILES": "CNC(=O)c1cc(Oc2ccc(NC(=O)Nc3ccc(Cl)c(C(F)(F)F)c3)cc2)ccn1", "method": "MTT", "time": "48 h", "IC50": "7.06 µM"}
{"SMILES": "O=[N+]([O-])c1cc(Br)c(O)c(C=NNc2ccc(Cl)cc2)c1", "method": "MTT", "time": "24 h", "IC50": "10.1 µM"}
{"SMILES": "NS(=O)(=O)c1ccc(-n2nc(C(=O)NN3C(=O)CCC3=O)cc2-c2ccccc2)cc1", "method": "fluorescence", "time": "48 h", "IC50": "32.5 µM"}
{"SMILES": "COc1cccc2c1C(=O)c1c(O)c3c(c(O)c1C2=O)C[C@@](O)(C(=O)CO)C[C@@H]3O[C@H]1C[C@H](N)[C@H](O)[C@H](C)O1", "method": "LDH", "time": "48 h", "IC50": "1.81 µM"}
{"SMILES": "O=[N+]([O-])c1ccc(NC(=S)N/N=C/c2cccc3cc4ccccc4nc23)cc1", "method": "MTT", "time": "48 h", "IC50": "> 50 µM"}
{"SMILES": "O=C1CSC(=Nc2cc([N+](=O)[O-])ccc2[N+](=O)[O-])N1c1nnc(-c2ccc(C(F)(F)F)cc2N=C2SCC(=O)N2c2cc([N+](=O)[O-])ccc2[N+](=O)[O-])s1", "method": "MTT", "IC50": "83.4 µM"}
{"SMILES": "CN1CCC(NC2CCc3[nH]c4c(C(N)=O)ccc(-c5ccccc5Cl)c4c3C2)CC1 (centres unmarked)", "IC50": "0.0164 µM"}
{"SMILES": "O=[N+]([O-])c1cc(Br)c(O)c(C=NNc2ccc(Br)cc2)c1", "method": "MTT", "time": "24 h", "IC50": "9.23 µM"}
{"SMILES": "Cc1nc2ccc(-c3cccc(F)c3)cc2c(O)c1C(=O)O", "method": "MTT", "time": "48 h", "IC50": "≥ 100 µM"}
{"SMILES": "NS(=O)(=O)c1ccc(-n2nc(C(=O)NN=Cc3ccc(O)cc3)cc2-c2ccccc2)cc1", "method": "fluorescence", "time": "48 h", "IC50": "16.9 µM"}
{"SMILES": "O=C(C=Cc1ccc(OCCOc2ccc(C=CC(=O)c3cccs3)cc2)cc1)c1cccs1", "method": "MTT", "time": "48 h", "IC50": "11.5 µM"}
{"SMILES": "CCOC(=O)c1c(C)nc2ccc(-c3ccc(F)cc3)cc2c1O", "method": "MTT", "time": "48 h", "IC50": "11 µM"}
{"SMILES": "O=C(C=Cc1ccc(OCCCOc2ccc(C=CC(=O)c3cccs3)cc2)cc1)c1cccs1", "method": "MTT", "time": "48 h", "IC50": "30.1 µM"}
{"SMILES": "Cc1cccc(N=C2C(=O)N(Cc3ccccc3)c3ccccc32)c1", "method": "MTT", "time": "48 h", "IC50": "8.11 µM"}
{"SMILES": "C/C(=N\\CCNCCNCC/N=C(\\C)c1c(O)c2ccccc2oc1=O)c1c(O)c2ccccc2oc1=O", "method": "MTT", "time": "48 h", "IC50": "7.52 µM"}
{"SMILES": "O=C(NO)Nc1nc2ccc(Br)cc2c(=O)n1-c1ccccc1", "method": "MTT", "time": "48 h", "IC50": "29.6 µM"}
{"SMILES": "O=C1Nc2ccccc2C1=Nc1ccccc1I", "method": "MTT", "time": "48 h", "IC50": "42.6 µM"}
{"SMILES": "O=C(NO)Nc1nc2c(Cl)cc(Cl)cc2c(=O)n1-c1ccc(Cl)cc1", "method": "MTT", "time": "48 h", "IC50": "> 200 µM"}
{"SMILES": "Fc1ccc(NC(=S)N/N=C/c2cccc3cc4ccccc4nc23)cc1", "method": "MTT", "time": "48 h", "IC50": "> 50 µM"}
{"SMILES": "CN(C)C(=S)[N-]N=C(c1ccccn1)c1ccccn1.[O]=[V+]=[O]", "method": "MTT", "IC50": "0.89 µM"}
{"SMILES": "COc1ccc(N=C2SCC(=O)N2c2nnc(-c3ccc(C(F)(F)F)cc3N=C3SCC(=O)N3c3ccc(OC)cc3)s2)cc1", "method": "MTT", "IC50": "73.5 µM"}
{"SMILES": "CCCCCCCNC1=C(n2cncn2)C(=O)c2ccccc2C1=O", "method": "MTT", "time": "24 h", "IC50": "22.3 µg/mL"}
{"SMILES": "O=C1C(=Nc2ccc(Cl)cc2)c2ccccc2N1Cc1ccc([N+](=O)[O-])cc1", "method": "MTT", "time": "48 h", "IC50": "2.65 µM"}
{"SMILES": "O=C1Nc2ccccc2/C1=N/N=C/c1cccc([N+](=O)[O-])c1", "method": "MTT", "time": "24 h", "IC50": "48.9 µg/mL"}
{"SMILES": "C#Cc1cccc(Nc2ncnc3cc(OCCOC)c(OCCOC)cc23)c1", "method": "LDH", "time": "48 h", "IC50": "1.05 µM"}
{"SMILES": "O=C1CS/C(=N\\c2ccccc2Cl)N1c1nnc(-c2ccc(C(F)(F)F)cc2/N=C2\\SCC(=O)N2c2ccccc2Cl)s1", "method": "MTT", "IC50": "47.1 µM"}
{"SMILES": "O=C1Nc2ccccc2C1=Nc1ccc(Cl)cc1", "method": "MTT", "time": "48 h", "IC50": "72.3 µM"}
{"SMILES": "Cc1nc2ccc(-c3ccc(F)cc3)cc2c(O)c1C(=O)O", "method": "MTT", "time": "48 h", "IC50": "≥ 100 µM"}
